# Data from ChEMBL document CHEMBL1641583, “Design, synthesis, and biological evaluation of N-acetyl-S-(p-chlorophenylcarbamoyl)cysteine and its analogs as a novel class of anticancer agents” (Bioorg Med Chem, 2011).
# The source made the active and inactive calls. No cut-off for these calls is given here.
# Key:
# UACC-62 [1] = experiment: Cytotoxicity against human UACC62 cells after 6 days by MTT assay; type: functional, cell-based; details: UACC-62, 144 h
# [2] = Cytotoxicity against human GC3/C1 cells after 6 days by MTT assay; type: functional, cell-based; details: GC3/C1, 144 h
# OVCAR-3 [3] = experiment: Cytotoxicity against human OVCAR3 cells after 6 days by MTT assay; type: functional, cell-based; details: OVCAR-3, 144 h
# SK-MEL-2 [4] = experiment: Cytotoxicity against human SK-MEL-2 cells after 6 days by MTT assay; type: functional, cell-based; details: SK-MEL-2, 144 h
# UACC-62 [5] = experiment: Cytotoxicity against human UACC62 cells after 1 to 3 days by MTT assay; type: functional, cell-based
# OVCAR-3 [6] = experiment: Cytotoxicity against human OVCAR3 cells after 1 to 3 days by MTT assay; type: functional, cell-based
# SK-MEL-2 [7] = experiment: Cytotoxicity against human SK-MEL-2 cells after 1 to 3 days by MTT assay; type: functional, cell-based
# UACC-62 [8] = experiment: Ratio of compound IC50 to dacarbazine IC50 for human UACC62 cells; type: functional
# SK-MEL-2 [9] = experiment: Ratio of compound IC50 to dacarbazine IC50 for human SK-MEL-2 cells; type: functional
# [10] = Solubility of the compound in ethyl acetate; type: physicochemical
# In short: (§1)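 Solubility measured in ethyl acetate and in 0.1 M phosphate buffer pH 7.4; reported in mg/mL.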
# [11] = Solubility of the compound in 0.1 M phosphate buffer at pH 7.4; type: physicochemical; in short: as §1
# PC-3 = experiment: Cytotoxicity against human PC3 cells after 6 days by MTT assay; type: functional, cell-based
# NCI-H226 = experiment: Cytotoxicity against human NCI-H226 cells after 6 days by MTT assay; type: functional, cell-based
# UO-31 = experiment: Cytotoxicity against human UO31 cells after 6 days by MTT assay; type: functional, cell-based
# A-431 = experiment: Cytotoxicity against human A431 cells after 6 days by MTT assay; type: functional, cell-based
# [12] = Cytotoxicity against african green monkey CV1 cells after 6 days by MTT assay; type: cell-based; details: Chlorocebus aethiops, CV-1, 144 h
# UACC-62 [13] = experiment: Cell cycle arrest in human UACC62 cells assessed as DNA accumulation at 0.01 to 1 uM after 6 days using propidium iodide staining by flow cytometry; type: functional, cell-based
# In short: (§2)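 Cells seeded in 75 cm² flasks (GC3/c1 0.3 million, UACC-62 0.14 million) in RPMI 1640/10% FBS, exposed 6 days; adherent cells only trypsinized, PBS-washed, 1 million fixed in 70% ethanol at 4 °C, RNase A 30 min 37 °C, propidium iodide 30 min dark at room temperature; DNA content by flow cytometry; mean ± SD, three independent experiments.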
# [14] = Cell cycle arrest in human GC3/C1 cells assessed as DNA accumulation at 0.01 to 1 uM after 6 days using propidium iodide staining by flow cytometry; type: functional, cell-based; in short: as §2
# UACC-62 [15] = experiment: Induction of apoptosis in human UACC62 cells assessed as translocation of phosphatidylserine from inner layer to outer layer of cell membrane after 6 days using annexin V staining by flow cytometry; type: functional, cell-based
# In short: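 UACC-62 plated and dosed in 96-well format as for cytotoxicity, 6 days; adherent plus floating cells trypsinized, PBS-washed, 1×10^6 cells/mL in annexin-binding buffer; ~1×10^5 cells stained with Alexa Fluor 488 annexin V and PI 15 min dark, room temperature; early plus late apoptotic fractions summed by flow cytometry; mean ± SD, three experiments.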
# UACC-62 [16] = experiment: Induction of apoptosis in human UACC62 cells assessed as translocation of phosphatidylserine from inner layer to outer layer of cell membrane at > 1 uM after 6 days using annexin V staining by flow cytometry; type: functional, cell-based
Compound,IC50 (UACC-62 [1]),IC50 [2],IC50 (OVCAR-3 [3]),other results
CC(=O)N[C@@H](CSC(=O)Nc1ccc(F)cc1)C(=O)O,0.036 µM,114 µM,> 200 µM,IC50 (SK-MEL-2 [4]): 0.43 µM; Activity (UACC-62 [5]): inactive; Activity (OVCAR-3 [6]): inactive; Activity (SK-MEL-2 [7]): inactive; Ratio IC50 (UACC-62 [8]): 328; Ratio IC50 (SK-MEL-2 [9]): 279; solubility [10]: 388 mg/mL; solubility [11]: 26 mg/mL
CC(=O)N[C@@H](CSC(=O)NCc1ccc(Cl)cc1)C(=O)O,> 200 µM,> 200 µM,> 200 µM,–
CC(=O)N[C@@H](CSC(=O)Nc1ccc(Br)cc1)C(=O)O,0.32 µM,63.5 µM,> 200 µM,IC50 (SK-MEL-2 [4]): 0.12 µM; Activity (UACC-62 [5]): inactive; Activity (OVCAR-3 [6]): inactive; Activity (SK-MEL-2 [7]): inactive; Ratio IC50 (UACC-62 [8]): 37; Ratio IC50 (SK-MEL-2 [9]): 1000; solubility [10]: 50 mg/mL; solubility [11]: 24 mg/mL
COc1ccc(NC(=O)SC[C@H](NC(C)=O)C(=O)O)cc1,75.2 µM,> 200 µM,> 200 µM,–
CN(C)/N=N/c1[nH]cnc1C(N)=O [DACARBAZINE],11.8 µM,7.67 µM,17.7 µM,IC50 (SK-MEL-2 [4]): 120 µM
CC(=O)N[C@@H](CSC(=O)Nc1ccccc1Cl)C(=O)O,> 200 µM,> 200 µM,> 200 µM,–
CC(=O)N[C@@H](CSC(=O)Nc1ccccc1)C(=O)O,125 µM,178 µM,153 µM,–
CC(=O)N[C@@H](CSC(=O)Nc1ccccc1F)C(=O)O,> 200 µM,> 200 µM,> 200 µM,–
CC(=O)N[C@@H](CSC(=O)Nc1ccc([N+](=O)[O-])cc1Cl)C(=O)O,> 200 µM,> 200 µM,> 200 µM,–
COc1ccccc1CNC(=O)SC[C@H](NC(C)=O)C(=O)O,> 200 µM,> 200 µM,> 200 µM,–
CC(=O)N[C@@H](CSC(=O)Nc1ccc(I)cc1)C(=O)O,46.2 µM,> 200 µM,> 200 µM,–
CC(=O)N[C@@H](CSC(=O)Nc1ccc(Cl)cc1)C(=O)O,0.024 µM,8.13 µM,> 200 µM,IC50 (SK-MEL-2 [4]): 0.008 µM; Activity (UACC-62 [5]): inactive; Activity (OVCAR-3 [6]): inactive; Activity (SK-MEL-2 [7]): inactive; Ratio IC50 (UACC-62 [8]): 490; Ratio IC50 (SK-MEL-2 [9]): 16000; Activity (PC-3): inactive; Activity (NCI-H226): inactive; Activity (UO-31): inactive; Activity (A-431): inactive; IC50 [12]: 522 µM; solubility [10]: 721 mg/mL; solubility [11]: 26 mg/mL; Activity (UACC-62 [13]): inactive; Activity [14]: inactive; Activity (UACC-62 [15]): Dose-dependent effect; Activity (UACC-62 [16]): inactive
COc1ccc(OC)c(NC(=O)SC[C@H](NC(C)=O)C(=O)O)c1,> 200 µM,> 200 µM,> 200 µM,–
CC(=O)N[C@@H](CSC(=O)Nc1cccc2ccccc12)C(=O)O,> 200 µM,> 200 µM,> 200 µM,–
CC(=O)N[C@@H](CSC(=O)Nc1cc(Cl)cc(Cl)c1)C(=O)O,> 200 µM,> 200 µM,> 200 µM,–
CSc1ccccc1NC(=O)SC[C@H](NC(C)=O)C(=O)O,> 200 µM,> 200 µM,> 200 µM,–
COc1ccccc1NC(=O)SC[C@H](NC(C)=O)C(=O)O,> 200 µM,> 200 µM,> 200 µM,–
CC(=O)N[C@@H](CSC(=O)Nc1cccc(Cl)c1)C(=O)O,> 200 µM,> 200 µM,> 200 µM,–
CC(=O)N[C@@H](CSC(=O)Nc1ccc(C(F)(F)F)cc1[N+](=O)[O-])C(=O)O,> 200 µM,> 200 µM,> 200 µM,–
